The source of these data is ChEMBL document CHEMBL1122629, “Potent and selective antagonists of the antidiuretic responses to arginine-vasopressin based on modifications of [1-(beta-mercapto-beta,beta-pentamethylenepropionic acid),2-D-isoleucine,4- valine]arginine-vasopressin at position 4” (J Med Chem, 1984).

For assay [1], the species on record is Rattus norvegicus. The experiment in a line: Antidiuretic activity in rats and pA2 value is negative logarithm of effective dose (ED). It is filed as functional, organism-based. Conditions: Urine, read-out: pA2 (converted). An outline of the steps:
(§1)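 Antidiuretic assay in rats under ethanol anaesthesia against the USP posterior pituitary reference standard. Standard given 20 min after antagonist, or 10 min for analogues lacking agonism. Each peptide given at a high and a low dose. ED is the dose (nmol/kg) that cuts the response to 2x units of agonist to the response to 1x unit given before antagonist. […] Means ± SE, n assays.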

The species entered for assay [2] is Rattus norvegicus. The experiment in a line: Anti-oxytocic activity in rat uterus pA2 value is negative logarithm of effective dose (ED). It is filed as functional, organism-based. Particulars: read-out: pA2 (converted).
The subject of assay [3] is Rattus norvegicus. As to the kind of experiment: Evaluated in vivo for logarithm effective dose (ED). It is filed as functional, organism-based.
For assay [4], the species on record is Rattus norvegicus. As to the kind of experiment: Anti-oxytocic activity on isolated rat uterus in absence of Mg2+. pA2 value is negative logarithm of effective dose (ED). It is filed as functional. Particulars: read-out: pA2 (converted). The method in brief:
(§2)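 Isolated rat uterus, with USP posterior pituitary reference standard as agonist. Antagonism expressed as pA2.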

Assay [5] is filed under the species Rattus norvegicus. As to the kind of experiment: Anti-oxytocic activity on isolated rat uterus in presence of 0.5 mM of Mg2+. pA2 value is negative logarithm of effective dose (ED). Particulars: read-out: pA2 (converted). It is filed as functional. The method in brief: as §2
For assay [6], the system named is Rattus norvegicus. As to the kind of experiment: Compound was evaluated in vivo for anti-vasopressor activity in rats and pA2 value is negative logarithm of effective dose (ED). Format: functional, organism-based. Conditions: read-out: pA2 (converted). An outline of the steps: (§3)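 Intravenous vasopressor assay in phenoxybenzamine-treated rats under urethane anaesthesia, agonist USP posterior pituitary reference standard. ED is the dose (nmol/kg) that reduces the response to 2x units of agonist to that of 1x unit given before antagonist. […] Means ± SE, number of assays given.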

Assay [7] in a line: Ratio of anti-vasopressor ED50 to antiantidiuretic ED50. Format: functional, Urine. An outline of the steps: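 Ratio of antivasopressor ED to antiantidiuretic ED. Each ED is the dose (nmol/kg) that lowers the response to 2x units of agonist to that of 1x unit before antagonist. Measured in rats: vasopressor assay in phenoxybenzamine-treated, urethane-anaesthetised animals; antidiuretic assay under ethanol anaesthesia.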

The subject of assay [8] is Rattus norvegicus. The experiment in a line: In vivo anti-vasopressor activity in phenoxybenzamine-treated rats under urethane anesthesia is measured as effective dose. It is filed as functional. The method in brief: as §3
The subject of assay [9] is Rattus norvegicus. The experiment in a line: In vivo antidiuretic activity in rat measured as dose that reduced the response seen with 2x units of agonist to equal the response seen with 1x unit of agonist administered before antagonist. Format: functional, Urine. An outline of the steps: as §1
The species entered for assay [10] is Rattus norvegicus. As to the kind of experiment: Anti-oxytocic activity in rat uterus and effective dose (ED) was reported. It is filed as functional. An outline of the steps: (§4)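 Rat uterus in situ, with synthetic oxytocin as agonist. ED is the dose (nmol/kg) that lowers the response to 2x units of agonist to that of 1x unit given before antagonist.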
The species named for assay [11] is Rattus norvegicus. The experiment in a line: In vitro anti-oxytocic activity on isolated rat uteri in absence of Mg2+. pA2 value is negative logarithm of effective dose (ED). It is filed as functional. Particulars: read-out: pA2 (converted). An outline of the steps: as §2
The test system of assay [12] is Rattus norvegicus. The experiment in a line: Compound was evaluated in vivo for anti-oxytocic activity in rat uterus. pA2 value is negative logarithm of effective dose (ED). Format: functional, organism-based. Conditions: read-out: pA2 (converted). An outline of the steps:
as §4

For assay [13], the system named is Rattus norvegicus. As to the kind of experiment: Compound was evaluated in vivo for anti-oxytocic activity in rat uteri. pA2 value is negative logarithm of effective dose (ED). It is filed as functional, organism-based. Particulars: read-out: pA2 (converted). The method in brief:
as §4

Structures are written as SMILES.

Take `NC(=O)CNC(=O)[C@H](CCCN=C(N)N)NC(=O)[C@@H]1CCCN1C(=O)[C@@H]1CSSC2(CCCCC2)CC(=O)N[C@H](Cc2ccccc2)C(=O)N[C@@H](Cc2ccccc2)C(=O)N[C@@H](CO)C(=O)N[C@@H](CC(N)=O)C(=O)N1`: the Kb in the assay filed under Rattus norvegicus [1] is 46.8 nM; in the assay listed under Rattus norvegicus [2], 200 nM; in the assay filed under Rattus norvegicus [4], 22.9 nM; in the assay listed under Rattus norvegicus [5], 14.8 nM. The in vivo pA2 effective dose (as concentration) in the assay on Rattus norvegicus [3] is 23.4 nM.

In the case of `CC[C@@H](C)[C@H]1NC(=O)CC2(CCCCC2)SSC[C@@H](C(=O)N2CCC[C@H]2C(=O)N[C@@H](CCCN=C(N)N)C(=O)NCC(N)=O)NC(=O)[C@H](CC(N)=O)NC(=O)[C@H](C)NC(=O)[C@H](Cc2ccccc2)NC1=O`, the Kb is 17.4 nM in the assay listed under Rattus norvegicus [1]; 724 nM in the assay filed under Rattus norvegicus [2]; 31.6 nM in the assay listed under Rattus norvegicus [4]; 933 nM in the assay with Rattus norvegicus [6]; 33.9 nM in the assay listed under Rattus norvegicus [5].

With `CCC[C@@H]1NC(=O)[C@H](Cc2ccccc2)NC(=O)[C@@H]([C@H](C)CC)NC(=O)CC2(CCCCC2)SSC[C@@H](C(=O)N2CCC[C@H]2C(=O)N[C@@H](CCCN=C(N)N)C(=O)NCC(N)=O)NC(=O)[C@H](CC(N)=O)NC1=O` [listing 1 of 2 here], the Kb was 97.7 nM in the assay filed under Rattus norvegicus [1], 295 nM in the assay listed under Rattus norvegicus [2], 14.8 nM in the assay listed under Rattus norvegicus [4] and 15.8 nM in the assay filed under Rattus norvegicus [5]. The in vivo pA2 effective dose (as concentration) in the assay with Rattus norvegicus [3] was 110 nM.

For `CCC[C@@H]1NC(=O)[C@H](Cc2ccccc2)NC(=O)[C@@H]([C@H](C)CC)NC(=O)CC2(CCCCC2)SSC[C@@H](C(=O)N2CCC[C@H]2C(=O)N[C@@H](CCCN=C(N)N)C(=O)NCC(N)=O)NC(=O)[C@H](CC(N)=O)NC1=O` [listing 2 of 2 here], the Ratio in [7] came out at 1.2. The ED in the assay on Rattus norvegicus [8] stood at 8.2 nmol/kg; in the assay with Rattus norvegicus [9], 7 nmol/kg; in the assay listed under Rattus norvegicus [10] it was 22 nmol/kg.

`CC[C@@H]1NC(=O)[C@H](Cc2ccccc2)NC(=O)[C@@H]([C@H](C)CC)NC(=O)CC2(CCCCC2)SSC[C@@H](C(=O)N2CCC[C@H]2C(=O)N[C@@H](CCCN=C(N)N)C(=O)NCC(N)=O)NC(=O)[C@H](CC(N)=O)NC1=O` [listing 1 of 2 here]: the Kb in the assay listed under Rattus norvegicus [1] was 6.03 nM; in the assay listed under Rattus norvegicus [11] it was 32.4 nM; in the assay filed under Rattus norvegicus [2] it was 224 nM; in the assay on Rattus norvegicus [6], 186 nM; in the assay filed under Rattus norvegicus [5] it was 93.3 nM.

On to `CC[C@@H]1NC(=O)[C@H](Cc2ccccc2)NC(=O)[C@@H]([C@H](C)CC)NC(=O)CC2(CCCCC2)SSC[C@@H](C(=O)N2CCC[C@H]2C(=O)N[C@@H](CCCN=C(N)N)C(=O)NCC(N)=O)NC(=O)[C@H](CC(N)=O)NC1=O` [listing 2 of 2 here], for which, in assay [7], the Ratio amounted to 29. The ED in the assay with Rattus norvegicus [8] is 12 nmol/kg; in the assay with Rattus norvegicus [9], 0.41 nmol/kg; in the assay filed under Rattus norvegicus [10] it was 19 nmol/kg.

As to `CC[C@@H](C)[C@H]1NC(=O)CC2(CCCCC2)SSC[C@@H](C(=O)N2CCC[C@H]2C(=O)N[C@@H](CCCN=C(N)N)C(=O)NCC(N)=O)NC(=O)[C@H](CC(N)=O)NC(=O)[C@H]([C@@H](C)O)NC(=O)[C@H](Cc2ccccc2)NC1=O`, the Kb was 12.3 nM in the assay listed under Rattus norvegicus [1], 7.94 nM in the assay filed under Rattus norvegicus [4], 20.4 nM in the assay filed under Rattus norvegicus [5] and 135 nM in the assay with Rattus norvegicus [12]. In the assay on Rattus norvegicus [3], this compound showed an in vivo pA2 effective dose (as concentration) of 148 nM.

Turning to `CC[C@@H](C)[C@H]1NC(=O)CC2(CCCCC2)SSC[C@@H](C(=O)N2CCC[C@H]2C(=O)N[C@@H](CCCN=C(N)N)C(=O)NCC(N)=O)NC(=O)[C@H](CC(N)=O)NC(=O)[C@H]([C@@H](C)CC)NC(=O)[C@H](Cc2ccccc2)NC1=O` [listing 1 of 2 here], the Kb in the assay filed under Rattus norvegicus [1] is 9.12 nM; with Rattus norvegicus [13] it was 126 nM; in the assay listed under Rattus norvegicus [4], 33.9 nM; with Rattus norvegicus [6], 380 nM; in the assay filed under Rattus norvegicus [5], 15.1 nM.

As to `CC[C@@H](C)[C@H]1NC(=O)CC2(CCCCC2)SSC[C@@H](C(=O)N2CCC[C@H]2C(=O)N[C@@H](CCCN=C(N)N)C(=O)NCC(N)=O)NC(=O)[C@H](CC(N)=O)NC(=O)[C@H]([C@@H](C)CC)NC(=O)[C@H](Cc2ccccc2)NC1=O` [listing 2 of 2 here], the Ratio in assay [7] came to 39. Moreover, the ED turned out to be 26 nmol/kg with Rattus norvegicus [8], 0.67 nmol/kg with Rattus norvegicus [9] and 9.4 nmol/kg in the assay filed under Rattus norvegicus [10].
